Assay results from ChEMBL document CHEMBL4414587 (J Med Chem, 2019).

Experiments:
[1] = Metabolic stability in rat liver microsomes assessed as parent compound remaining at 10 uM measured after 60 mins in presence of NADPH regenerating system by LC/MS/MS analysis; assay type: ADME, Microsome; details: read-out: Stability
Method in brief: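 Compound at 10 μM final was incubated with rat liver microsomes at 0.5 mg/mL in 100 mM potassium phosphate, pH 7.4, with an NADPH regenerating system. Buprenorphine served as positive control. Parent disappearance was followed by LC/MS/MS, and percent remaining was reported at 60 min. Reactions were run in triplicate.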

Homo sapiens = organism: Homo sapiens; test: Selectivity ratio of Ki for displacement of [3H]N-methylspiperone from human D2L receptor expressed in HEK293 cell membranes to Ki for displacement of [3H]N-methylspiperone from human D3 receptor expressed in HEK293 cell membranes
D(3) dopamine receptor [2] = biological target: T1, D(3) dopamine receptor (Homo sapiens, UniProt P35462); test: Agonist activity at human D3 receptor expressed in CHO cells assessed as stimulation of quinpirole-induced mitogenesis; assay type: cell-based
T1 sequence (P35462 whole entry): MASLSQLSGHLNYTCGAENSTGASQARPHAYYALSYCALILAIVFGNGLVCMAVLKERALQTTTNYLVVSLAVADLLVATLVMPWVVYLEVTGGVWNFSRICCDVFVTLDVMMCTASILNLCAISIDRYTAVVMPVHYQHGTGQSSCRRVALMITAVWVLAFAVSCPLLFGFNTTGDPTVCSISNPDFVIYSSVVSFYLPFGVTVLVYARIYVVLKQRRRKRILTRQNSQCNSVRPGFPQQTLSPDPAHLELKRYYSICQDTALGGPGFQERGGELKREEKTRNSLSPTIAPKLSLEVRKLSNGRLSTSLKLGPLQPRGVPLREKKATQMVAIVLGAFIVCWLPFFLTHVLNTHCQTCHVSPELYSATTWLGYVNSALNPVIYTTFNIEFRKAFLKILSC

D(3) dopamine receptor [3] = biological target: T1, D(3) dopamine receptor; test: Agonist activity at human D3 receptor expressed in CHO cells assessed as stimulation of quinpirole-induced mitogenesis relative to control; assay type: cell-based; set-up: concentration or dose not given beside the values
[4] = biological target: T2, 5-hydroxytryptamine receptor 1A (Homo sapiens) (UniProt P08908); test: Agonist activity at 5-HT1A receptor (unknown origin) assessed as stimulation of [35S]GTPgammaS binding relative to control; assay type: functional
T2 sequence (whole entry): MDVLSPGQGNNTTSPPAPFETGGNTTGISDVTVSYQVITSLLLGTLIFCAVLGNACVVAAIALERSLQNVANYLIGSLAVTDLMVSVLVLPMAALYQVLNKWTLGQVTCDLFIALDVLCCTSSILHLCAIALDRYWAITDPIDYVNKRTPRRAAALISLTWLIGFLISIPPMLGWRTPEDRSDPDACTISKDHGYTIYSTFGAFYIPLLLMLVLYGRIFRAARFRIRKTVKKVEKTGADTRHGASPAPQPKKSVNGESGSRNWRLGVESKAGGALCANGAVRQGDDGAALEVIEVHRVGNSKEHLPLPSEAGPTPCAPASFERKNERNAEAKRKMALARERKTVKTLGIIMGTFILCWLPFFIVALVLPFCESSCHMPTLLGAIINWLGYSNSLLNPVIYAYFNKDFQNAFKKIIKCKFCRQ

[5] = Cmax in Long-Evans rat brain at 10 mg/kg, po measured up to 24 hrs by LC/MS/MS analysis; assay type: ADME, organism-based; set-up: dose 10 mg/kg, route oral; details: in vivo
[6] = Tmax in Long-Evans rat plasma at 10 mg/kg, po measured up to 24 hrs by LC/MS/MS analysis; assay type: ADME, organism-based
[7] = Tmax in Long-Evans rat brain at 10 mg/kg, po measured up to 24 hrs by LC/MS/MS analysis; assay type: ADME, organism-based
[8] = AUC (0 to t) in Long-Evans rat brain at 10 mg/kg, po measured up to 24 hrs by LC/MS/MS analysis; assay type: ADME, organism-based; details: in vivo
[9] = AUC (0 to t) in Long-Evans rat plasma at 10 mg/kg, po measured up to 24 hrs by LC/MS/MS analysis; assay type: ADME, organism-based; set-up: time < 24 hr, dose 10 mg/kg, route oral
D(2) dopamine receptor = D(2) dopamine receptor (Homo sapiens, UniProt P14416); test: Displacement of [3H]N-methylspiperone from human D2L receptor expressed in HEK293 cell membranes measured after 60 mins by scintillation counting method
Sequence of D(2) dopamine receptor (P14416 whole entry): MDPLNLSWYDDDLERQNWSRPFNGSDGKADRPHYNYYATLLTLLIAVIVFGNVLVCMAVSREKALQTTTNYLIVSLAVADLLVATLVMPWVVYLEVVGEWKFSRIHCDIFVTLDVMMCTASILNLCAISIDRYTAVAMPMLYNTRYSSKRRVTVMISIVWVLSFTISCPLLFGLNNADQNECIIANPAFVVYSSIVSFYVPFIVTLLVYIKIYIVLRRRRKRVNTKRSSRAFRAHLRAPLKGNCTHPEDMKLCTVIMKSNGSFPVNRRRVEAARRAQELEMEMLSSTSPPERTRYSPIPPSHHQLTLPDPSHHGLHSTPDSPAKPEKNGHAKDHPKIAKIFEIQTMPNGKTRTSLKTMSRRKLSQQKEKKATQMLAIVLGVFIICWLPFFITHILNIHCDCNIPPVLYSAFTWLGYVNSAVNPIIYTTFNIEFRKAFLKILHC
Method in brief: (§1)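 Membranes from HEK293 cells stably expressing human D2L or D3 were used at 20 μg protein/well in EBSS buffer, pH 7.4, with 0.4 nM [3H]N-methylspiperone. Compounds were run as 10 half-log dilutions in triplicate for 1 h at rt, with nonspecific binding defined by 10 μM (+)-butaclamol. Reactions were filtered onto GF/B and counted by scintillation.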

D(3) dopamine receptor [10] = biological target: T1, D(3) dopamine receptor; test: Displacement of [3H]N-methylspiperone from human D3 receptor expressed in HEK293 cell membranes measured after 60 mins by scintillation counting method; method in brief: as §1
[11] = Cmax in Long-Evans rat plasma at 10 mg/kg, po measured up to 24 hrs by LC/MS/MS analysis; assay type: ADME, organism-based; set-up: dose 10 mg/kg, route oral
[12] = biological target: T3, 5-hydroxytryptamine receptor 2C (Homo sapiens, UniProt P28335); test: Displacement of [125I] DOI from 5HT2C receptor (unknown origin)
T3 sequence (P28335 whole entry): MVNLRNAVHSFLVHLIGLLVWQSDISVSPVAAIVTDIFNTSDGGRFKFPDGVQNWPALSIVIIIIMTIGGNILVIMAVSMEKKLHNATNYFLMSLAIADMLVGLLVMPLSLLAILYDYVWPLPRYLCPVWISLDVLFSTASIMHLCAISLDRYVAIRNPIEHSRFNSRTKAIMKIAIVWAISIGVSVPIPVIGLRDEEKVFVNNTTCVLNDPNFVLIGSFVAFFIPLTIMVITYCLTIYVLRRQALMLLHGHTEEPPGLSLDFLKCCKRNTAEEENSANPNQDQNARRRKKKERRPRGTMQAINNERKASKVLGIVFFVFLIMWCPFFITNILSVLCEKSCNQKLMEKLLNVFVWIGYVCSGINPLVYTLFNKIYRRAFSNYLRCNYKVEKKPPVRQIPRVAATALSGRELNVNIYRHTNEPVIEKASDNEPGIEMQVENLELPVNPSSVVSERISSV

Row | Structure (SMILES) | remaining at 1 h, 10 µM [1] [%] | Ratio Ki (Homo sapiens) | Activity (D(3) dopamine receptor [3]) [%] | other results
1 | CCc1cccc(N2CCN(CC(O)CCNC(=O)c3cc4ccccc4[nH]3)CC2)c1Cl (racemic) | 57 to 86 | – | – | –
2 | CCc1cccc(N2CCN(C[C@H](F)CCNC(=O)c3cc4ccccc4[nH]3)CC2)c1Cl | 57 to 70 | 215 | – | –
3 | CCc1cccc(N2CCN(CC(F)CCNC(=O)c3cc4ccccc4[nH]3)CC2)c1Cl (racemic) | 38 | 327 | 5.4 | EC50 (D(3) dopamine receptor [2]): > 6.8 µM
4 | CCc1cc(Cl)c(OC)c(N2CCN(CC(O)CCNC(=O)c3ccc4c(c3)OCO4)CC2)c1 (stereo not drawn) | – | 15 | – | –
5 | CCc1cc(Cl)c(OC)c(N2CCN(CC(O)CCNC(=O)c3cc4ccccc4[nH]3)CC2)c1 (racemic) | 57 to 86 | – | – | –
6 | CCc1cc(Cl)c(OC)c(N2CCN(C[C@H](F)CCNC(=O)c3cc4ccccc4[nH]3)CC2)c1 | 57 to 70 | 1650 | – | –
7 | CCc1cccc(N2CCN(CC(F)CCNC(=O)c3cc4ccccc4o3)CC2)c1Cl (stereo not drawn) | 34 | 134 | 15.5 | EC50 (D(3) dopamine receptor [2]): > 7.5 µM; Activity [4]: 43%
8 | CCc1cccc(N2CCN(C[C@@H](F)CCNC(=O)c3cc4ccccc4[nH]3)CC2)c1Cl | 57 to 70 | 1060 | – | –
9 | CCc1cccc(N2CCN(C[C@@H](O)CCNC(=O)c3cc4ccccc4[nH]3)CC2)c1Cl | 57 to 86 | – | – | Activity [4]: 69%; Cmax [5]: 2670 to 3670 pmol/g; Tmax [6]: 2 h; Tmax [7]: 2 h; AUCt [8]: 16665 pmol·h/g
10 | CCc1cc(Cl)c(OC)c(N2CCN(C[C@H](O)CCNC(=O)c3cc4ccccc4[nH]3)CC2)c1 | 57 to 86 | – | 17.7 | Cmax [5]: 1796.6 pmol/g; Tmax [7]: 4 h; AUC(0-t) at 24 h [9]: 2.2 µM·h; AUCt [8]: 8412 pmol·h/g
11 | CCc1cccc(N2CCN(CC(O)CCNC(=O)c3ccc4c(c3)OCO4)CC2)c1Cl (stereo not drawn) | – | 140 | – | Ki (D(2) dopamine receptor): 0.424 µM; Ki (D(3) dopamine receptor [10]): 0.00302 µM
12 | CCc1cc(Cl)c(OC)c(N2CCN(C[C@@H](F)CCNC(=O)c3cc4ccccc4[nH]3)CC2)c1 | 57 to 70 | 535 | – | –
13 | CCc1cc(Cl)c(OC)c(N2CCN(CC(F)CCNC(=O)c3cc4ccccc4o3)CC2)c1 (stereo not drawn) | 12 | 108 | 5.1 | EC50 (D(3) dopamine receptor [2]): > 4 µM
14 | CCc1cc(Cl)c(OC)c(N2CCN(C[C@@H](O)CCNC(=O)c3cc4ccccc4[nH]3)CC2)c1 | 57 to 86 | – | 17 | Cmax [5]: 959.9 pmol/g; Tmax [7]: 4 h; AUC(0-t) at 24 h [9]: 1.07 µM·h; AUCt [8]: 4360 pmol·h/g
15 | CCc1cccc(N2CCN(C[C@H](O)CCNC(=O)c3cc4ccccc4[nH]3)CC2)c1Cl | 57 to 86 | – | – | Activity [4]: 74%; Cmax [11]: 291 to 306 nM; Cmax [5]: 3850 pmol/g; Tmax [6]: 2 h; Tmax [7]: 2 h; AUCt [8]: 21600 pmol·h/g
16 | CCc1cc(Cl)c(OC)c(N2CCN(CC(F)CCNC(=O)c3cc4ccccc4[nH]3)CC2)c1 (racemic) | 75 | 746 | 2.7 | EC50 (D(3) dopamine receptor [2]): > 5.4 µM; Ki [12]: > 8.9 µM
17 | CCc1cc2c(cc1N1CCN(CC(O)CCNC(=O)c3cc4ccccc4o3)CC1)OCO2 (stereo not drawn) | – | 61 | – | –
